What all share (type): functional, cell-based
Test [1] is described as follows: Cytotoxicity against human M4E cells after 72 hrs by alamar blue assay. The method, boiled down: (§1)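 Cells seeded at 800–1000 per well (20–25 cells/µL) and left overnight to attach. Compounds were diluted serially from 10 mM DMSO stocks and tested at 8 final concentrations, 50 to 0.39 µM, in triplicate for 72 h. Vehicle control was 0.5% DMSO. Alamar blue was added to 10% final and fluorescence read after 4 h (ex 530, em 560 nm). Viability was expressed as percent of vehicle, and IC50 taken as 50% kill versus control.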
For orientation: The colour change of resazurin is a common sign of viable cells or microbes.

The next test deals with NCI-H157. The experiment in a line: Cytotoxicity against human NCI-H157 cells after 72 hrs by alamar blue assay. The settings on record: NCI-H157, 72 h. The gist of the method: as §1
The next test has as its system M14. The experiment in a line: Cytotoxicity against human M14 cells after 72 hrs by alamar blue assay. The settings on record: M14, 72 h. The method, boiled down: as §1
A short description of test [2]: Cytotoxicity against human H266 cells after 72 hrs by alamar blue assay. To be noted: H266, 72 h. The method, boiled down:
as §1

In a further test the test system is NCI-H460. The test can be described thus: Cytotoxicity against human H460 cells after 72 hrs by alamar blue assay. To be noted: NCI-H460, 72 h. The method, boiled down: as §1
For a further test, the system named is A549. The test can be described thus: Cytotoxicity against human A549 cells after 72 hrs by alamar blue assay. To be noted: A549, 72 h. The method, boiled down: as §1
Test [3] is described as follows: Cytotoxicity against human SKBR cells after 72 hrs by alamar blue assay. The gist of the method:
as §1

Another test relates to HeLa. The experiment in a line: Cytotoxicity against human HeLa cells after 72 hrs by alamar blue assay. The method, boiled down:
as §1

In another test the test system is HOP-62. The experiment in a line: Cytotoxicity against human HOP62 cells after 72 hrs by alamar blue assay. The settings on record: HOP-62, 72 h. The method, boiled down: as §1
The subject of another test is Calu-1. The experiment in a line: Cytotoxicity against human Calu1 cells after 72 hrs by alamar blue assay. To be noted: Calu-1, 72 h. The method, boiled down: as §1
For a further test, the system named is LOX IMVI. The experiment in a line: Cytotoxicity against human LOXIMVI cells after 72 hrs by alamar blue assay. The gist of the method: as §1
A short description of test [4]: Cytotoxicity against human 292G cells after 72 hrs by alamar blue assay. The gist of the method:
as §1

Another test concerns NCI-H1792. The experiment in a line: Cytotoxicity against human NCI-H1792 cells after 72 hrs by alamar blue assay. To be noted: NCI-H1792, 72 h. The gist of the method: as §1
The test system of a further test is NCI-H1299. The experiment in a line: Cytotoxicity against human NCI-H1299 cells after 72 hrs by alamar blue assay. The settings on record: NCI-H1299, 72 h. The gist of the method:
as §1

Data on twelve compounds can be found in ChEMBL document CHEMBL2086326, “Biological activity evaluation and structure-activity relationships analysis of ferulic acid and caffeic acid derivatives for anticancer” (Bioorg Med Chem Lett, 2012).

By IC50 is commonly meant the point on the concentration scale where inhibition reaches its midpoint. A high value points to lower potency.

Each structure is given as a SMILES string.

Consider `COc1cc(/C=C/C(=O)OCCOc2no[n+]([O-])c2S(=O)(=O)c2ccccc2)ccc1O`, for which the IC50 (in test [1]; with NCI-H157; in the test on M14; in test [2]; in the test on NCI-H460; with A549) was greater than 50 µM in each case. Moreover, the IC50 (in [3]; in the test on HeLa; with HOP-62; with Calu-1; in the test with LOX IMVI; in test [4]) was greater than 50 µM in each case. The 50% inhibitory concentration (IC50) with NCI-H1792 and in the test on NCI-H1299 was greater than 50 µM throughout.

On to `COc1cc(/C=C/C(=O)OCCCCO[N+](=O)[O-])ccc1O`, for which the IC50 came out at 20.3 µM in test [1]; 12.9 µM with NCI-H157; 32.5 µM in the test with M14; 24.8 µM in test [2]; 19.5 µM in the test with NCI-H460; 8.82 µM in the test with A549. Also, the IC50 in [3] was 8.92 µM; with HeLa, 6.35 µM; in the test on HOP-62, 13.1 µM; in the test on Calu-1, 30.1 µM; in the test with LOX IMVI it was 20.4 µM; in test [4], 28.4 µM. The IC50 in the test on NCI-H1792 was 20.8 µM; in the test on NCI-H1299, 4.51 µM.

For `O=C(/C=C/c1ccc(O)c(O)c1)OCCCO[N+](=O)[O-]`, the IC50 is 20 µM in [1]; 4.34 µM in the test on NCI-H157; 24.8 µM in the test on M14; greater than 50 µM in test [2]; 3.31 µM in the test on NCI-H460; 10.8 µM in the test with A549. Moreover, the IC50 was found to be 5.77 µM in test [3]; 3.11 µM in the test with HeLa; 10 µM in the test with HOP-62; 10.7 µM in the test on Calu-1; 18.9 µM in the test with LOX IMVI; 13.5 µM in test [4]. The results for the concentration for half-maximal inhibition (IC50) in the test with NCI-H1792 and with NCI-H1299 were 18.1 µM and 8.03 µM, respectively.

Turning to `COc1cc(/C=C/C(=O)OC(C)C)ccc1O`, the IC50 (in [1]; in the test on NCI-H157; in the test with M14; in [2]; with NCI-H460; in the test on A549) was greater than 50 µM in each case. In addition, the half-maximal inhibitory concentration (IC50) in test [3] is greater than 50 µM; in the test with HeLa, 31.1 µM; in the test with HOP-62 it was greater than 50 µM; in the test on Calu-1, greater than 50 µM; in the test with LOX IMVI, greater than 50 µM; in [4], greater than 50 µM. For the same compound, the IC50 in the test on NCI-H1792 and with NCI-H1299 was greater than 50 µM throughout.

For `CCCCOC(=O)/C=C/c1ccc(O)c(O)c1` [BUTYL CAFFEATE], the IC50 in test [1] amounted to 8.66 µM; in the test on NCI-H157, 2.62 µM; in the test on M14 it was 11.1 µM; in test [2] it was 11.3 µM; in the test with NCI-H460, 5.62 µM; with A549, 3.51 µM. The half-inhibitory concentration (IC50) turned out to be 2.17 µM in test [3]; 0.59 µM with HeLa; 5.59 µM with HOP-62; 11.7 µM in the test with Calu-1; 9.54 µM in the test on LOX IMVI; 6.46 µM in test [4]. The IC50 in the test with NCI-H1792 stood at 5.75 µM; in the test with NCI-H1299, 5.81 µM.

On to `COc1cc(/C=C/C(=O)OCc2cccc(OCc3c(-c4ccccc4)no[n+]3[O-])c2)ccc1O`, for which the IC50 in test [1] was greater than 50 µM; with NCI-H157 it was greater than 50 µM; in the test on M14 it was greater than 50 µM; in test [2] it was greater than 50 µM; in the test on NCI-H460 it was 29.4 µM; in the test on A549, greater than 50 µM. The IC50 in test [3] was 4.18 µM; in the test on HeLa, 5.64 µM; in the test with HOP-62, greater than 50 µM; in the test on Calu-1, greater than 50 µM; with LOX IMVI it was greater than 50 µM; in test [4], greater than 50 µM. Also, the IC50 with NCI-H1792 and with NCI-H1299 was greater than 50 µM throughout.

For `O=C(/C=C/c1ccc(OCCCO[N+](=O)[O-])c(O)c1)OCCCO[N+](=O)[O-]`, the IC50 in [1] is 14.1 µM; with NCI-H157 it was 5.71 µM; in the test on M14, 8.96 µM; in test [2], greater than 50 µM; in the test with NCI-H460, 9.58 µM; with A549, 0.69 µM. The half-inhibitory concentration (IC50) in [3] is 4.81 µM; with HeLa, greater than 50 µM; with HOP-62, 10 µM; with Calu-1 it was 12.5 µM; in the test on LOX IMVI, 6.94 µM; in test [4], 4.98 µM. The IC50 is 6.61 µM with NCI-H1792 and greater than 50 µM with NCI-H1299.

`CCOC(=O)/C=C/c1ccc(O)c(O)c1` [ETHYL CAFFEATE]: the IC50 is 11.2 µM in test [1]; 7.62 µM with NCI-H157; 9.82 µM in the test on M14; greater than 50 µM in test [2]; 13.1 µM with NCI-H460; 7.22 µM in the test on A549. The IC50 was 4.16 µM in test [3]; 1.96 µM in the test with HeLa; 12.5 µM in the test with HOP-62; 17.2 µM in the test on Calu-1; 6.21 µM with LOX IMVI; 5.25 µM in [4]. Further, the IC50 came out at 18.4 µM with NCI-H1792 and 4.93 µM in the test with NCI-H1299.

Take `CC(C)COC(=O)/C=C/c1ccc(O)c(O)c1`: the IC50 is 36.8 µM in test [1]; 8.55 µM with NCI-H157; greater than 50 µM in the test with M14; greater than 50 µM in test [2]; 16 µM in the test with NCI-H460; 13.6 µM with A549. Further, the IC50 is 16.2 µM in [3]; 4.7 µM in the test with HeLa; greater than 50 µM in the test with HOP-62; greater than 50 µM in the test on Calu-1; greater than 50 µM in the test with LOX IMVI; 37.5 µM in test [4]. The IC50 with NCI-H1792 is greater than 50 µM; in the test with NCI-H1299, 37.7 µM.

`COC(=O)/C=C/c1ccc(O)c(OC)c1`: the IC50 (in test [1]; in the test with NCI-H157; in the test with M14; in [2]; in the test with NCI-H460; in the test on A549) was greater than 50 µM throughout. The half-inhibitory concentration (IC50) in test [3] was greater than 50 µM; in the test with HeLa, 5.55 µM; in the test on HOP-62 it was greater than 50 µM; in the test with Calu-1, greater than 50 µM; in the test with LOX IMVI, greater than 50 µM; in [4], greater than 50 µM. The IC50 in the test with NCI-H1792 and with NCI-H1299 was greater than 50 µM throughout.

On to `O=C(/C=C/c1ccc(OCCCCCO[N+](=O)[O-])c(O)c1)OCCCCCO[N+](=O)[O-]`, for which the 50% inhibitory concentration (IC50) in test [1] was greater than 50 µM; with NCI-H157, greater than 50 µM; with M14 it was greater than 50 µM; in test [2], greater than 50 µM; in the test on NCI-H460 it was greater than 50 µM; in the test on A549, 0.45 µM. The IC50 was 2.71 µM in [3]; 5.73 µM in the test on HeLa; greater than 50 µM in the test with HOP-62; greater than 50 µM in the test on Calu-1; 7.23 µM with LOX IMVI; greater than 50 µM in [4]. Also, the half-inhibitory concentration (IC50) with NCI-H1792 and in the test on NCI-H1299 was greater than 50 µM in each case.

As for `CCCCCOC(=O)/C=C/c1ccc(O)c(O)c1`, the IC50 worked out at 6.8 µM in [1]; 2.28 µM in the test with NCI-H157; 7.48 µM with M14; 7.24 µM in test [2]; 1.91 µM in the test on NCI-H460; 5.75 µM in the test with A549. Besides, the IC50 in test [3] amounted to 2.96 µM; in the test on HeLa, 2.02 µM; in the test on HOP-62, 5.11 µM; with Calu-1, 8.57 µM; in the test on LOX IMVI it was 3.38 µM; in [4] it was 7.73 µM. In addition, the IC50 in the test with NCI-H1792 turned out to be 6.35 µM; in the test with NCI-H1299, 4.69 µM.
